Data published in ChEMBL document CHEMBL5705905, “Pharmacological targeting of kinases MST1 and MST2 augments tissue repair and regeneration” (Sci Transl Med, 2016).
Active and inactive are the calls of the source. No cut-off for these calls is given here.

What was measured:
[1] = test system: Tyrosine-protein kinase ABL1 (Homo sapiens), P00519 [F317I]; assay: Inhibition of ABL1 F317I mutant (unknown origin) assessed as remaining activity at 1 uM by Kinome scan method relative to control
Procedure, shortened: (§1)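 Active-site-dependent competition-binding (KINOMEscan) panel of 468 kinases, test compound at 1 μM (from a 10 mM DMSO stock). Read-out is ctrl% = (test signal − positive control signal)/(negative control signal − positive control signal) × 100. DMSO is the negative control (100%) and a control compound is the positive control (0%). Lower ctrl% means tighter binding.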

[2] = target: RAC-gamma serine/threonine-protein kinase (Homo sapiens) (UniProt Q9Y243); assay: Inhibition of AKT3 (unknown origin) assessed as remaining activity at 1 uM by Kinome scan method relative to control; procedure, shortened: as §1
[3] = target: ALK tyrosine kinase receptor (Homo sapiens) (UniProt Q9UM73); assay: Inhibition of ALK (unknown origin) assessed as remaining activity at 1 uM by Kinome scan method relative to control; procedure, shortened: as §1
[4] = target: Mitogen-activated protein kinase kinase kinase 6 (Homo sapiens) (UniProt O95382); assay: Inhibition of ASK2 (unknown origin) assessed as remaining activity at 1 uM by Kinome scan method relative to control; procedure, shortened: as §1
[5] = target: Cyclin-dependent kinase 4 (Homo sapiens) (UniProt P11802); assay: Inhibition of CDK4 (unknown origin) assessed as remaining activity at 1 uM by Kinome scan method relative to control
Sequence of Cyclin-dependent kinase 4 (Homo sapiens) (P11802 whole entry): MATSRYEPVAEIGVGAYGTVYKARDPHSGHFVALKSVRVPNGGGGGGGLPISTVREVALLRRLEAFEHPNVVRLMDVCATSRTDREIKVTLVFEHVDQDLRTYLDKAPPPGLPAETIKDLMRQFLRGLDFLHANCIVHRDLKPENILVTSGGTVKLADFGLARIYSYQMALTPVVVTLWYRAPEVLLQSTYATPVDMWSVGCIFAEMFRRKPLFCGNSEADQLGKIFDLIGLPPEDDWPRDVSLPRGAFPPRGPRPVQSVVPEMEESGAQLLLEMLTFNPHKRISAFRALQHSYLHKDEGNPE
Procedure, shortened: (§2)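 Active-site-dependent competition-binding profiling (KINOMEscan) at 1 μM against a 468-kinase panel; compound supplied from a 10 mM DMSO stock. Read-out is ctrl% = (test signal − positive control signal)/(negative control signal − positive control signal) × 100. DMSO is the negative control (100%) and a control compound the positive control (0%). Lower ctrl% means tighter binding.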

[6] = target: Dual specificity protein kinase CLK3 (Homo sapiens) (UniProt P49761); assay: Inhibition of CLK3 (unknown origin) assessed as remaining activity at 1 uM by Kinome scan method relative to control; procedure, shortened: as §2
[7] = target: Casein kinase I isoform alpha-like (Homo sapiens) (UniProt Q8N752); assay: Inhibition of CSNK1A1L (unknown origin) assessed as remaining activity at 1 uM by Kinome scan method relative to control; procedure, shortened: as §2
[8] = target: Casein kinase I isoform delta (Homo sapiens) (UniProt P48730); assay: Inhibition of CSNK1D (unknown origin) assessed as remaining activity at 1 uM by Kinome scan method relative to control; procedure, shortened: as §2
Sequence of Casein kinase I isoform delta (Homo sapiens) (P48730 whole entry, looked up, canonical isoform): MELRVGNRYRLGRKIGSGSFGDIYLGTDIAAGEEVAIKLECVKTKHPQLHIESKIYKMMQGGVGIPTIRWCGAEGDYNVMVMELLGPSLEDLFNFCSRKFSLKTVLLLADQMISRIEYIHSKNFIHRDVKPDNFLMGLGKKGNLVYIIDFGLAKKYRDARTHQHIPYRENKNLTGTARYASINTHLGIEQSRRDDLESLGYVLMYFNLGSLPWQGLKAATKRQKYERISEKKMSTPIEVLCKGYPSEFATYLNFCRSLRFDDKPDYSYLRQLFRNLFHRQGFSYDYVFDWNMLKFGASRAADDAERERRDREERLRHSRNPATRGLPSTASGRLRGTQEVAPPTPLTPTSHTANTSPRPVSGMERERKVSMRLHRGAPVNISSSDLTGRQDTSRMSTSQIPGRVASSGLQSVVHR

[9] = target: Death-associated protein kinase 2 (Homo sapiens) (UniProt Q9UIK4); assay: Inhibition of DAPK2 (unknown origin) assessed as remaining activity at 1 uM by Kinome scan method relative to control; procedure, shortened: as §2
[10] = test system: Epidermal growth factor receptor (Homo sapiens), P00533 [UNDEFINED MUTATION]; assay: Inhibition of EGFR L747-T751del/Sins mutant (unknown origin) assessed as remaining activity at 1 uM by Kinome scan method relative to control
[11] = target: Insulin receptor (Homo sapiens) (UniProt P06213); assay: Inhibition of INSR (unknown origin) assessed as remaining activity at 1 uM by Kinome scan method relative to control
[12] = target: Mitogen-activated protein kinase kinase kinase 2 (Homo sapiens) (UniProt Q9Y2U5); assay: Inhibition of MAP3K2 (unknown origin) assessed as remaining activity at 1 uM by Kinome scan method relative to control
Sequence of Mitogen-activated protein kinase kinase kinase 2 (Homo sapiens) (Q9Y2U5 whole entry): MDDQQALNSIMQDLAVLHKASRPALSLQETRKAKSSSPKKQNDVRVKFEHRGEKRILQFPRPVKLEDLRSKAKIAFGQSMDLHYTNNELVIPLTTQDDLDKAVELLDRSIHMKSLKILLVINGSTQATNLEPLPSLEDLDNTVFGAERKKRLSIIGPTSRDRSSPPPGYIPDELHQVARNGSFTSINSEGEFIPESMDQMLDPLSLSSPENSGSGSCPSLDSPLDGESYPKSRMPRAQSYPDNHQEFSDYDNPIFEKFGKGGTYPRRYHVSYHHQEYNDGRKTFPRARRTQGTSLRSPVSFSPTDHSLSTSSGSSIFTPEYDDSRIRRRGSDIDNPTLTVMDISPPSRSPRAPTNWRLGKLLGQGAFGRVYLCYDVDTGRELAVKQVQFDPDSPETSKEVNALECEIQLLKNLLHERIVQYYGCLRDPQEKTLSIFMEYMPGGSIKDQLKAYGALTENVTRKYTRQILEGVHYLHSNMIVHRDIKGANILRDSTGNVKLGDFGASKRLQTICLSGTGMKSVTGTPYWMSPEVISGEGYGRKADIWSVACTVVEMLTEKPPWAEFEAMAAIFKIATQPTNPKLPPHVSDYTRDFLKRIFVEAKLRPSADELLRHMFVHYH

[13] = target: Dual specificity mitogen-activated protein kinase kinase 5 (Homo sapiens) (UniProt Q13163); assay: Inhibition of MEK5 (unknown origin) assessed as remaining activity at 1 uM by Kinome scan method relative to control
[14] = target: Cyclin-dependent kinase 17 (Homo sapiens) (UniProt Q00537); assay: Inhibition of PCTK2 (unknown origin) assessed as remaining activity at 1 uM by Kinome scan method relative to control
Sequence of Cyclin-dependent kinase 17 (Homo sapiens) (Q00537 whole entry, looked up): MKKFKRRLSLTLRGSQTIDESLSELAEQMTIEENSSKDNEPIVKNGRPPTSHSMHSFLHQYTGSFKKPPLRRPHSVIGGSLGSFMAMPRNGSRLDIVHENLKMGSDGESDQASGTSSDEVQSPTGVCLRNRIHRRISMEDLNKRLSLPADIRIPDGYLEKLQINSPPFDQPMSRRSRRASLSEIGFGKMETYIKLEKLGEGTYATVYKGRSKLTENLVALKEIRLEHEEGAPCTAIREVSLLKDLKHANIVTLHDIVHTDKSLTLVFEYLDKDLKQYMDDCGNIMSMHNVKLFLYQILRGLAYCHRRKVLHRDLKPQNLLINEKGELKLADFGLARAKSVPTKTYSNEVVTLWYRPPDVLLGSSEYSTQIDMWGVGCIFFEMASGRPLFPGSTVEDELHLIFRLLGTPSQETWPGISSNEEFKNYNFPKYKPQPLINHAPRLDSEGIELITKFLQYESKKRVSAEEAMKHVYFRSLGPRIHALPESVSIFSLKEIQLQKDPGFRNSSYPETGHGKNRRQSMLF

[15] = target: Serine/threonine-protein kinase pim-2 (Homo sapiens) (UniProt Q9P1W9); assay: Inhibition of PIM2 (unknown origin) assessed as remaining activity at 1 uM by Kinome scan method relative to control
Sequence of Serine/threonine-protein kinase pim-2 (Homo sapiens) (Q9P1W9 whole entry, looked up): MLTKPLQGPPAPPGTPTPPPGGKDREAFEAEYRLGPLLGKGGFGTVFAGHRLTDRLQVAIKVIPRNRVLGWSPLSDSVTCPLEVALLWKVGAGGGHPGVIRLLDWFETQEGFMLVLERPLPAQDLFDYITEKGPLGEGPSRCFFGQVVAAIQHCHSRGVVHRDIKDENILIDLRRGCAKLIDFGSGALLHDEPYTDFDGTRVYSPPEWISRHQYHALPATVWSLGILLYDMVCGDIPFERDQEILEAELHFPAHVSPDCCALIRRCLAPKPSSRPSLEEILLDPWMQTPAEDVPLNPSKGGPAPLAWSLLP

[16] = target: Protein kinase C theta type (Homo sapiens) (UniProt Q04759); assay: Inhibition of PRKCQ (unknown origin) assessed as remaining activity at 1 uM by Kinome scan method relative to control
[17] = target: Phosphatidylinositol 4,5-bisphosphate 3-kinase catalytic subunit alpha isoform (Homo sapiens, UniProt P42336, H1047L); assay: Binding affinity to PIK3CA H1047L mutant (unknown origin) assessed as dissociation constant
[18] = target: Phosphatidylinositol 5-phosphate 4-kinase type-2 gamma (Homo sapiens, UniProt Q8TBX8); assay: Binding affinity to PIP5K2C (unknown origin) assessed as dissociation constant
Sequence of Phosphatidylinositol 5-phosphate 4-kinase type-2 gamma (Q8TBX8 whole entry): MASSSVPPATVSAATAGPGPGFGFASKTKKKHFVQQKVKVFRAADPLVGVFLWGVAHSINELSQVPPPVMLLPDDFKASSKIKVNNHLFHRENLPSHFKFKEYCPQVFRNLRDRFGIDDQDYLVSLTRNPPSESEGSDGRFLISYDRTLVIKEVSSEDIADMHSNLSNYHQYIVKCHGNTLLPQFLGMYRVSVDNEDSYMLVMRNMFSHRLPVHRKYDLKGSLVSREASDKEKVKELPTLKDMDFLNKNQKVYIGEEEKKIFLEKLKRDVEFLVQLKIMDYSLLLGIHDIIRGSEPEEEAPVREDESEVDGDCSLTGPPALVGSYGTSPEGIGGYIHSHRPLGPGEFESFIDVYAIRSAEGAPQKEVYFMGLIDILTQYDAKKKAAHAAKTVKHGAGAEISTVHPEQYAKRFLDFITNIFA

[19] = target: Serine/threonine-protein kinase TAO1 (Homo sapiens, UniProt Q7L7X3); assay: Binding affinity to TAOK1 (unknown origin) assessed as dissociation constant
Sequence of Serine/threonine-protein kinase TAO1 (Q7L7X3 whole entry): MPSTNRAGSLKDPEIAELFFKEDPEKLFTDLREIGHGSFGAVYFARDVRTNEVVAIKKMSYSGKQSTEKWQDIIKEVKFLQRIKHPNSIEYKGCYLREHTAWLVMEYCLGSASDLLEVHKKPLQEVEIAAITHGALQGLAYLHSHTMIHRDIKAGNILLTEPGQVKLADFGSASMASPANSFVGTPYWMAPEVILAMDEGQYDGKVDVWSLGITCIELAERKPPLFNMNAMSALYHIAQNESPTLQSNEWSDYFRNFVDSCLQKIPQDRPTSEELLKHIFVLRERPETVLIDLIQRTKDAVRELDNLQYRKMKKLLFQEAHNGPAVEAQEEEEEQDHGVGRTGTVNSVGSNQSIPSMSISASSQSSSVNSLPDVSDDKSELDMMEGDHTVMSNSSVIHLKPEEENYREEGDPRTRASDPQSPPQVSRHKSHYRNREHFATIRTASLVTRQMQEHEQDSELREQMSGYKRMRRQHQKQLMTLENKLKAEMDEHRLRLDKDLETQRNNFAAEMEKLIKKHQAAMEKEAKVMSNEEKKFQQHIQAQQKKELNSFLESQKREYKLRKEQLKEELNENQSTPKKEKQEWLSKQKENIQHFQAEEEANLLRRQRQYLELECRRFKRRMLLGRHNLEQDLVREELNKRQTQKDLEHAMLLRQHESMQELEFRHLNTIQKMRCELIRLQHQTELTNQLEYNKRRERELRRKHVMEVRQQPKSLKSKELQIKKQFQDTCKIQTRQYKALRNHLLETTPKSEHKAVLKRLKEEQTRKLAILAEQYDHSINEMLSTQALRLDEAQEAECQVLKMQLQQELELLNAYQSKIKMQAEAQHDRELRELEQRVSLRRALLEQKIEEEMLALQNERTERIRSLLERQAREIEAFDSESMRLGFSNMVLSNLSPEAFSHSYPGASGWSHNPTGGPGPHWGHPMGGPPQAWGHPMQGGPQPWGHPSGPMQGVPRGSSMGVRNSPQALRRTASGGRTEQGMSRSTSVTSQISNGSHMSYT

Primary hepatocyte = assay: Inhibition of MST1/2 (unknown origin) in mouse Primary hepatocyte cells assessed as H2O2 stimulated MST1/2 autophosphorylation level at 1 to 3 uM by immunoblot analysis; type: cell-based; conditions: dose 1-3 µM
HepG2 = assay: Inhibition of Flag-tagged MST1 Y101F mutant (unknown origin) in human HepG2 cells assessed as MOB1 phosphorylation level at 3 uM by immunoblot analysis; type: cell-based
[20] = Inhibition of recombinant His-tagged full-length MST1 D109A mutant (unknown origin) expressing in Escherichia coli assessed as MOB1 phosphorylation level incubated for 15 min by immunoblot analysis; parameters: species or system Homo sapiens
[21] = Cmax in male Sprague-Dawley rat at 5 mg/kg, iv measured for 24 hrs by LC-MS/MS analysis; type: ADME, organism-based; conditions: in vivo
Procedure, shortened: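 Sprague-Dawley rats, single intravenous or oral dose. Parameters (half-life, AUC, bioavailability) reported in a supplementary table.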

[22] = Acute toxicity in wild-type mouse assessed as low level in oval cell expansion by at 1 mg/kg,ip administrated daily for 2 months by immunohistochemical staining; type: organism-based; conditions: in vivo, 1460 h
[23] = target: T1, Serine/threonine-protein kinase 3 (Homo sapiens, UniProt Q13188)
T1 sequence (Q13188 whole entry): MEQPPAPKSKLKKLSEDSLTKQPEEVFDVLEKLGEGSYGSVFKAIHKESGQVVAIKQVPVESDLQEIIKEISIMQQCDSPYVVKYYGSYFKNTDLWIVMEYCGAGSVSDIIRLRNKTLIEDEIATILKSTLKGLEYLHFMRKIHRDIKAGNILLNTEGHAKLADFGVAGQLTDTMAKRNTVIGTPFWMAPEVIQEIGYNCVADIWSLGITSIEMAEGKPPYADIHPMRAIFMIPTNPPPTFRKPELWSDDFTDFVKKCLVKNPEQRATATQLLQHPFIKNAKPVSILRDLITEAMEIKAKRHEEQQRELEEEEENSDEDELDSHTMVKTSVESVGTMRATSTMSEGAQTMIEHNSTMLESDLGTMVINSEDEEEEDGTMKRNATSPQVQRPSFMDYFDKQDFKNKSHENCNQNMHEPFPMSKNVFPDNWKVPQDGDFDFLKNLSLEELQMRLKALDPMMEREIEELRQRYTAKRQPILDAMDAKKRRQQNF

Sequence of Tyrosine-protein kinase ABL1 (Homo sapiens), P00519 [F317I] (P00519 whole entry F317I): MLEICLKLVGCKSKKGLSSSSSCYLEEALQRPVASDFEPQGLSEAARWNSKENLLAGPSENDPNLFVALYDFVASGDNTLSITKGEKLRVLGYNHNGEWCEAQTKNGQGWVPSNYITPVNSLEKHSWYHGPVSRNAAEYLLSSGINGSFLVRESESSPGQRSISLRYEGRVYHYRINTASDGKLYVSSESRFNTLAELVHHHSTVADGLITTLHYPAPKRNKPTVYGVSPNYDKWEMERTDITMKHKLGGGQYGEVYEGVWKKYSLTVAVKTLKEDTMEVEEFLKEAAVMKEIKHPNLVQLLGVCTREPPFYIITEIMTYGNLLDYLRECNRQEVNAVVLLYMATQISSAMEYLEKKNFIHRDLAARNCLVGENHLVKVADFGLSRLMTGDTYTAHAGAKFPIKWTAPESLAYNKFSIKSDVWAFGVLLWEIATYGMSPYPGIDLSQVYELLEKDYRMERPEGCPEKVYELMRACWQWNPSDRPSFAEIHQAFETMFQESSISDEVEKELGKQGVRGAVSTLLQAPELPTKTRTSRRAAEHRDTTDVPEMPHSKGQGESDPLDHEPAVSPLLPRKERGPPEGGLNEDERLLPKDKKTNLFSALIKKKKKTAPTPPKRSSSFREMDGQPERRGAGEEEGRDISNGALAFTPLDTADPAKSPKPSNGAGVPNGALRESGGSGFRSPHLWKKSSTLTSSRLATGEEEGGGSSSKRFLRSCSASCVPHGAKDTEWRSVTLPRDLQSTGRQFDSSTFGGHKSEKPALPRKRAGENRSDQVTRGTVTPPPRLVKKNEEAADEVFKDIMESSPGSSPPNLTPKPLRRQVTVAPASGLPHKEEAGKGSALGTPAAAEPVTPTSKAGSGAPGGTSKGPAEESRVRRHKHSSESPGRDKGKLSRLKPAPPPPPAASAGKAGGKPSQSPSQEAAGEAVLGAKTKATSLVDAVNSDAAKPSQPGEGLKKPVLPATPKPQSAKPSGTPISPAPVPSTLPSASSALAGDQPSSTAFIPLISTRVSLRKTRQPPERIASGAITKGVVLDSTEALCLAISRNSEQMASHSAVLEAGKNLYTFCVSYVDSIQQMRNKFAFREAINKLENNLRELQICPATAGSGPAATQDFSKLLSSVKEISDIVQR

SMILES: CN1C(=O)c2sccc2N(C)c2nc(Nc3ccc(S(N)(=O)=O)cc3)ncc21
- Activity [1]: 40%
- Activity [2]: 98%
- Activity [3]: 94%
- Activity [4]: 84%
- Activity [5]: 86%
- Activity [6]: 85%
- Activity [7]: 93%
- Activity [8]: 90%
- Activity [9]: 100%
- Activity [10]: 67%
- Activity [11]: 98%
- Activity [12]: 2.6%
- Activity [13]: 79%
- Activity [14]: 86%
- Activity [15]: 100%
- Activity [16]: 99%
- Kd [17]: 34 nM
- Kd [18]: 34 nM
- Kd [19]: 180 nM
- inhibition (Primary hepatocyte): Active
- inhibition (HepG2): Active
- IC50 [20]: 753 nM
- Cmax [21]: 1140 ng/mL
- Activity [22]: Toxic
- IC50 [23]: 38.8 nM
